TRPC6 act: mouse TRPC6 channel activators, primary screen, cell-based, HEK293, membrane potential dye; B-score at 10 µM; 310,000 compounds, 0.13% hits; HEK293-TRPC6 membrane potential dye fluorescence; hits give high values; Short transient receptor potential channel 6 (Mus musculus), Q61143;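 active means B-score of the integrated fluorescence ratio above library mean plus 3 SD, and starting fluorescence ratio within library mean plus 5 SD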;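 further: higher score means more depolarization so channel activation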
Yeast superoxide: reduction of superoxide in aged yeast, primary screen, HTS | S. cerevisiae aged cells, superoxide DHE fluorescence; hits give low values | superoxide response (% of plate mean), % at 10 µM | 330,000 compounds, 0.18% hits | AID 2690, 2010;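 active means superoxide response under a set limit, about three screen SD below normal, cut at about 65% in these data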;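 further: yeast aged for seven days with compound at 30 °C before DHE staining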
TRPC4 agonist: activators of mouse TRPC4 channel, primary screen, Fluo4 calcium, HEK293 TRPC4beta/mu-opioid cells; Fluo4 calcium fluorescence; hits give high values; B-score at 10 µM; AID 2237, 2010; 310,000 compounds, 0.49% hits; Short transient receptor potential channel 4 (Mus musculus), Q9QUQ5;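 active means B-score above 5 SD of library B-scores, and initial fluorescence ratio not above library mean plus 5 SD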;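 further: positive B-score marks a calcium rise read as TRPC4 activation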
Target sequence (Q9QUQ5 whole entry, looked up): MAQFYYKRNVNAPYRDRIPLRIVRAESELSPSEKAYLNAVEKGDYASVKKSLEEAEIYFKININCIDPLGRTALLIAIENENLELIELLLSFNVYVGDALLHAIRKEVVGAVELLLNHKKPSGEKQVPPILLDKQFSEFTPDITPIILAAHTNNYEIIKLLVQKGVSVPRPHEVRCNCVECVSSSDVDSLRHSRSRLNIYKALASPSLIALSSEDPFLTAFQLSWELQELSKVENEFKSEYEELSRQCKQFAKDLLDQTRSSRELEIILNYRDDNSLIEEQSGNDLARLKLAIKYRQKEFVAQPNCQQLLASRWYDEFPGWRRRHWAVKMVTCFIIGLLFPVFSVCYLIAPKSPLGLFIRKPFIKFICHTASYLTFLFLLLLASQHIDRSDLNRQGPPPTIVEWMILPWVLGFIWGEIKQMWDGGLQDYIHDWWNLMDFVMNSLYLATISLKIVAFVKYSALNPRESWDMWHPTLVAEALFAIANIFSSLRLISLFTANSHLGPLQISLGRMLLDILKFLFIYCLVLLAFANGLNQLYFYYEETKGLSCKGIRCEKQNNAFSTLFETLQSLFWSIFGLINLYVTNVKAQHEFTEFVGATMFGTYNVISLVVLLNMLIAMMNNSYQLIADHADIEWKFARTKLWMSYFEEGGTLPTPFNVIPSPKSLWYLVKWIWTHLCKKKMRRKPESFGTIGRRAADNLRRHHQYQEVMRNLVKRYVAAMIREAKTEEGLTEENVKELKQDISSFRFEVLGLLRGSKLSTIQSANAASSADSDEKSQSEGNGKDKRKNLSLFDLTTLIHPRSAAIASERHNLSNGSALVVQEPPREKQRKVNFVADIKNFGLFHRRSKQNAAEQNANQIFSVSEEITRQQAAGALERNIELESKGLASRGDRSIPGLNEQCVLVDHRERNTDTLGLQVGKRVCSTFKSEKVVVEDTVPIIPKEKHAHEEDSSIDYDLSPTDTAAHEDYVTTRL
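Material: TRPC4beta and mu-opioid receptor HEK293 stable cells | Incubation: 45 min room-temperature Fluo4 loading, 110 s read | Detection: Kinetic Fluo4 calcium fluorescence | Measure: Integrated baseline-normalised fluorescence ratio, converted to per-well B score | Benchmarks: Low control buffer alone, high control maximal DAMGO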
TRPC4 inh: inhibitors of mouse TRPC4 channel, primary screen, Fluo4 calcium, HEK293 TRPC4beta/mu-opioid cells. DAMGO-evoked Fluo4 calcium flux; hits give low values. Short transient receptor potential channel 4 (Mus musculus), Q9QUQ5. AID 2247, 2010. B-score at 10 µM. 300,000 compounds, 0.39% hits;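 active means B-score over 3 SD under the library average, no early fluorescence shift, positive overall ratio signal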
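Test system – stable TRPC4beta/mu-opioid receptor HEK293 cells · Probe or stimulus – DAMGO, a submaximal dose followed by a maximal one · Dosing – one concentration per compound · Signal – Fluo4 calcium fluorescence by kinetic imaging, 5 s 1 Hz baseline · Evaluation – per-well B score of integrated baseline-normalized Fluo4 ratio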
TRPC4 potent: positive allosteric modulators of TRPC4, primary screen, cell-based, mouse TRPC4beta, HEK293 mu-opioid, Fluo-4 calcium; 310,000 compounds, 0.42% hits; B-score at 10 µM; AID 2227, 2009; DAMGO EC20, Fluo-4 Ca2+ flux; hits give high values;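 active means B-score of calcium response area above 5 SD of library B-scores, with initial fluorescence ratio within 5 SD of library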
TRPC6 inhibitor: mouse TRPC6 channel inhibitors, primary screen, cell-based, HEK293, membrane potential dye; ACh-evoked depolarization; hits give low values; B-score at 10 µM; 310,000 compounds, 1.1% hits; AID 2553, 2010;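 active means B-score under library mean minus 3 SD, initial fluorescence not abnormally high, positive integrated signal ratio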;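 further: B-score derived from integrated fluorescence ratio over the kinetic read; more negative B-score means stronger inhibition of depolarization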
TRPC4 spec 2: second check of whether TRPC6 inhibitors also affect mouse TRPC4; inhibition, % at 10 µM; HEK293 TRPC4/MOR, membrane potential dye fluorescence; channel activated by saturating DAMGO dose; AID 2776; 920 compounds, 42% hits; shares compounds with TRPC6 inhibitor;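 active means compounds whose fluorescence signal differed from control wells by over 3 SD, either direction, in both duplicate plates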
TRPC4 spec: mouse TRPC4 modulation by TRPC6 hits, confirmation, selectivity assay for TRPC6 inhibitor project, cell-based, HEK293 TRPC4/mu-opioid, membrane potential dye | 920 compounds, 61% hits | membrane potential fluorescence | shares compounds with TRPC6 inhibitor | activity change, negative = inhibition, % at 10 µM;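 active means rise or fall in signal beyond 3 SD of buffer-only wells in both replicate plates, either sign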;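 further: integrated kinetic ratio of fluorescence range over baseline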
HEK293 MPD ctr 2-1: nonspecific membrane potential effects, parental HEK293, confirmation, counter-screen for TRPC6 inhibitor project, cell-based, second counter screen; shares compounds with TRPC6 inhibitor; parental HEK293 membrane potential dye fluorescence; maximal acetylcholine challenge after compound addition; signal change vs control, % at 10 µM; 920 compounds, 31% hits;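 active means membrane potential signal moving either way by over 3 SD of the maximum-effect control, in both duplicate plates, meaning non-specific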
HEK293 MPD ctr-1: membrane potential modulation in parental HEK293, confirmation, counter-screen for TRPC6 inhibitor project, cell-based; membrane potential signal change, % at 10 µM; parental HEK293 membrane potential dye fluorescence; 920 compounds, 60% hits; shares compounds with TRPC6 inhibitor;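 active means membrane potential signal shifting up or down by more than 3 SD of buffer-only wells, on both duplicate plates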
HEK293 MPD ctr-2: parental HEK293 membrane potential modulation, confirmation, counter-screen for TRPC6 modulator project, cell-based. AID 488924, 2010. 2,400 compounds, 51% hits. membrane potential dye fluorescence. shares compounds with TRPC6 inhibitor. membrane potential signal change, % at 10 µM;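 active means membrane potential signal moves up or down beyond 5 SD from buffer-only wells, on both duplicate plates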
HEK293 MPD ctr 2-2: second counter-screen for TRPC6 modulators: effect in parental HEK293 cells; inhibition, % at 10 µM; AID 488926; shares compounds with TRPC6 inhibitor; 2,400 compounds, 14% hits; membrane potential dye fluorescence; after compound, maximal acetylcholine stimulation;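 active means membrane potential signal drops by more than 5 SD from the mean control signal, in both duplicate plates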
TRPC4 ctr mod: TRPC4 modulation by TRPC6 hit compounds, confirmation, selectivity assay for TRPC6 modulator project, cell-based, HEK293 TRPC4/mu-opioid, membrane potential dye, mouse | shares compounds with TRPC6 inhibitor | percent change from control (negative = decrease, positive = increase), % at 10 µM | AID 488927, 2010 | 2,400 compounds, 69% hits | membrane potential fluorescence;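 active means membrane potential signal moved up or down beyond 5 SD of buffer control wells, in both duplicate plates, actives on both sides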
TRPC4 ctr inh 2: second selectivity test of TRPC6 modulators against mouse TRPC4; HEK293 TRPC4/mu-opioid, membrane potential dye fluorescence; stimulated with maximal-effect DAMGO; 2,400 compounds, 55% hits; inhibition, % at 10 µM; shares compounds with TRPC6 inhibitor;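 active means drop in membrane potential signal beyond 5 SD of the control wells in both duplicate plates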;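 further: TRPC4 counter screen for TRPC6 hits run under conditions tuned for TRPC6 not TRPC4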
TRPC6 inh conf: mouse TRPC6 channel inhibitors, confirmation, HEK293 cells, membrane potential dye, duplicate | 3,300 compounds, 43% hits | inhibition, % at 10 µM | ACh-evoked depolarization | shares compounds with TRPC6 inhibitor;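 active means fluorescence ratio falls more than 5 SD below the full-stimulation control mean, in both duplicate runs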;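 further: integrated fluorescence ratio of peak minus minimum over baseline after agonist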
TRPC6 act conf: mouse TRPC6 channel activators, confirmation, HEK293 cells, membrane potential dye, duplicate; shares compounds with TRPC6 inhibitor; activation, % at 10 µM; 2,800 compounds, 11% hits; HEK293-TRPC6 membrane potential dye fluorescence, FDSS;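 active means ratio signal rise beyond 5 SD above unstimulated control wells' mean, seen in both duplicate runs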
Hits are given with their value; – = inactive; · = no result shown. A selection: hits, their analogues and other compounds. The true share with any hit is near 2.3%.

SMILES	TRPC6 act	Yeast superoxide	TRPC4 agonist	TRPC4 inh	TRPC4 potent	TRPC6 inhibitor	HEK293 MPD ctr-2	HEK293 MPD ctr 2-2	TRPC4 ctr mod	TRPC4 ctr inh 2	TRPC6 inh conf	TRPC6 act conf	others
c1ccc(C(c2ccccc2)c2noc(CN3CCN(C4CCCC4)CC3)n2)cc1	–	–	–	–	–	-5.2	124%	–	15%	–	–	·
Cc1c(C(=O)OC(C)C(C)C[N+](C)(C)C)oc2ccccc12 (stereo not given)	–	–	–	–	–	-7.5	–	64%	–	–	72%	–
COc1ccc(CCNC(=O)C2CCN(Cc3nc(-c4cccc(Cl)c4)oc3C)CC2)cc1OC	–	–	–	–	–	-7.3	–	–	–	75%	–	–
OC(CNC1Cc2ccccc2C1)COc1ccc(Cl)cc1 (stereo not given)	–	–	–	–	–	–	·	·	·	·	·	·
COc1ccc(Cl)cc1Nc1cc(C)nc2ccccc12	–	–	–	–	–	-5.4	-76%	–	-12%	70%	56%	–
C/C(=C\COc1cc(=O)[nH]c2ccccc12)CCC(O)C(C)(C)O (stereo not given)	–	–	–	–	–	–	·	·	·	·	·	·
O=C(NCCN1CCOCC1)c1cnn2c(-c3ccccc3)cc(-c3ccccc3)nc12	–	–	–	–	–	-7.5	·	·	·	·	–	–	TRPC4 spec 2=–;TRPC4 spec=–;HEK293 MPD ctr 2-1=–;HEK293 MPD ctr-1=-130%
CC1(C)CC(=O)C(C=Nc2cccc(/N=C/C3=C(O)CC(C)(C)CC3=O)n2)=C(O)C1	–	·	–	–	–	–	·	·	·	·	·	·
Cc1ccc(Nc2c(-c3ccc(N4CCOCC4)cc3)nc3ncccn23)c(C)c1	–	–	–	–	–	-6.1	-143%	62%	-29%	96%	84%	–
O=S(=O)(NC1CCSc2ccccc21)c1ccc(Cl)nc1 (stereo not given)	–	–	–	–	–	-6.2	–	–	–	–	–	–
Cc1cccc(C)c1Nc1c(-c2ccc(N3CCOCC3)cc2)nc2ncccn12	–	–	–	–	–	-8	-123%	56%	-28%	97%	76%	–
Cc1onc(-c2ccccc2Cl)c1C(=O)Nc1nnc(C(C)C)s1	–	–	–	–	–	–	·	·	·	·	·	·
CCOc1cc(/C=C2\N=C(SC)SC2=O)cc([N+](=O)[O-])c1OC(C)=O	–	–	–	–	–	-5.09	–	–	–	39.0%	–	–
O=C(c1cccs1)N1CCC(c2nc3c(nnn3Cc3c(Cl)cccc3Cl)c(=O)[nH]2)CC1	–	–	–	–	–	-5.4	–	–	–	–	–	–
Cn1c(=O)c2c(nc(CN3CCN(C(c4ccccc4)c4ccccc4)CC3)n2CC(N)=O)n(C)c1=O	–	–	–	–	–	–	·	·	·	·	·	·
CCCCn1nnc(NC(=O)COc2ccc(Cl)c(C)c2)n1	–	–	–	–	–	–	·	·	·	·	·	·
CCOC(=O)c1cnc2c(Cl)c(Cl)ccc2c1NCCN1CCOCC1	–	–	–	–	–	–	·	·	·	·	·	·
C/C(=N\NC(=O)c1ccncc1)c1cccc(NC(=O)c2ccc(C(C)(C)C)cc2)c1	–	–	–	–	–	–	·	·	·	·	·	·
O=[N+]([O-])c1ccc(O)c(C=Nc2ccc3oc(Cc4ccc(Cl)cc4)nc3c2)c1	–	–	–	–	–	–	·	·	·	·	·	·
CC12CC3CC(C)(C1)CC(C(=O)Nc1nn[nH]n1)(C3)C2	–	–	–	–	–	–	·	·	·	·	·	·
N=c1c(C(=O)NCC2CCCO2)cc2c(=O)n3ccccc3nc2n1Cc1ccccc1Cl (stereo not given)	–	–	–	–	78	-6.71	·	·	·	·	–	–	TRPC4 spec 2=47.5%;TRPC4 spec=–;HEK293 MPD ctr 2-1=–;HEK293 MPD ctr-1=-456.0%
COc1cc(/C=N/NC(=O)C2COc3ccccc3O2)ccc1O (stereo not given)	–	–	–	–	–	–	·	·	·	·	·	·
O=c1c2ccccc2nc(-c2ccccc2)n1Cc1ccccc1	–	–	–	–	–	–	·	·	·	·	·	·
C/C(=N\N=C1/NC(=O)C(C)S1)c1ccco1 (stereo not given)	–	–	–	–	–	–	·	·	·	·	·	·

Screening results deposited in PubChem by several laboratories.
